STAT1 inh: STAT1 signaling inhibitors, primary screen, cell-based, HTS, luciferase reporter; NIH 3T3 STAT1-luciferase reporter, IFN-gamma, luminescence; inhibition, % at 5.5 µM; actives 0.35% (n = 200,000);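 active = inhibition above a set limit, the mean inhibition across all tested compounds plus 3 SD, cut at about 34% in these data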;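 also: 0% = IFN-gamma with DMSO and 100% = IFN-gamma with 300 µM nifuroxazide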
STAT1 activator: STAT1 signaling activators, primary screen, cell-based, HTS, luciferase reporter. actives 2.6% (n = 200,000). NIH 3T3 STAT1-luciferase reporter, IFN-gamma, luminescence; 100% = IFN-gamma alone, no compound. AID 932, 2007. activation (% of control), % at 5.5 µM;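 active = activation above the screen-wide mean activation plus 3 SD, cut at about 130% in these data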;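 also: raw ratio to IFN-gamma control signal so 100% means no change and 0% no light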
APP 5'UTR act: activators of APP 5'UTR luciferase reporter, primary screen, SH-SY5Y cells; SH-SY5Y APP 5'UTR luciferase reporter, luminescence; zero percent = DMSO vehicle wells; activation, % at 2 µM; actives 1% (n = 190,000); AID 1276, 2008;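 active = activation above a set limit, based on mean plus 3 SD of controls, cut at about 140% in these data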
STAT3 blocker: IL-6 driven STAT3 reporter inhibitors, primary screen, U3A cells, luciferase, luminescence, MLSCN library | IL-6 STAT3-luciferase reporter; host cell line lacks STAT1 | inhibition, % at 5.5 µM | actives 0.89% (n = 190,000);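 active = inhibition above the mean inhibition across all screened compounds plus 3 SD, cut at about 44% in these data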;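 also: 0% = DMSO only wells and 100% = 100 µM nifuroxazide control wells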
STAT3 activator: IL-6 driven STAT3 reporter potentiators, primary screen, U3A cells, luciferase, luminescence, MLSCN library. IL-6 STAT3-luciferase reporter; 100% = signal with IL-6 EC80 alone. activation (% of control), % at 5.6 µM. actives 0.91% (n = 190,000);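 active = activation above the screen-wide mean of compound activation plus 3 SD, cut at about 130% in these data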;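 also: 0% = background luminescence of wells with medium and substrate only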
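Detection: reporter luminescence signal / Assay system: STAT1-lacking human U3A cells, STAT3 luciferase reporter / Incubation: compound pre-incubation 1 h before IL-6, then 6 h stimulation at 37 °C / Control set: IL-6-only high control / Read-out: % activation relative to IL-6 control / Probe or stimulus: Interleukin-6, 33 ng/mL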
NF-kB neuron act: activators of NF-kB expression in neurons, primary screen, cell-based, HTS. human neuronal cells, NF-kB reporter expression; stronger effect = higher value. fold change at 12.5 µM. actives 1.6% (n = 190,000). AID 1239, 2008; in the data active = fold change above about 3.3
STAT1 activ conf: STAT1 signaling activators, confirmation, cell-based, HTS, luciferase reporter. shares compounds with STAT1 activator. NIH 3T3 STAT1-luciferase reporter, IFN-gamma potentiation, luminescence; 100% = IFN-gamma EC80 alone, no compound. activation (% of control), % at 5.7 µM. actives 97% (n = 1,200);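 active = activation above a set limit carried over from the earlier primary STAT1 screen, cut at about 140% in these data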;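 also: simple ratio to median IFN-gamma plus DMSO wells so 0% means no light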
NFkB act STAT1ct: NF-kB reporter activators, TNF-alpha stimulated, counter-screen for STAT1 activator project, cell-based, HEK293T, luciferase luminescence | shares compounds with STAT1 activator | 100% = TNF-alpha with vehicle only | activation (% of control), % at 5.7 µM | actives 43% (n = 1,200);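 active = activation above the mean of solvent-only control wells plus 3 SD, set per campaign, cut at about 130% in these data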;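 also: TNF-alpha given at a submaximal dose yielding about 80% of full reporter signal; values are well signal over median control so 100% means no change and 0% no light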
STAT3 act STAT1c: STAT3 reporter activation by STAT1 hits, confirmation, counter-screen for STAT1 activator project, U3A cells, luciferase, luminescence; activation (% of control), % at 5.7 µM; actives 46% (n = 1,200); shares compounds with STAT1 activator; AID 1316, 2008; IL-6; cells lack STAT1; 100 = IL-6 alone, no compound effect;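 active = activation above the solvent-only control well mean plus 3 SD, set per plate batch, cut at about 110% in these data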;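 also: 0% = no luminescence and 100% = median IL-6 plus DMSO wells; higher means more STAT3 reporter activation so hits are non-selective activators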
An asterisk follows results filed as active. Only some compounds are listed: those with a hit (about 5.1% of all), similar ones and a draw of the others.

Results for CC(Sc1nnc(-c2ccccc2)c(-c2ccccc2)n1)C(=O)N1CCc2ccccc21 (stereo not drawn) ?
STAT1 inh: -2; STAT1 activator: 102; APP 5'UTR act: 5; STAT3 blocker: -33; STAT3 activator: 128; NF-kB neuron act: 1.1

How did Cc1cc(C(=O)CSc2nnnn2-c2ccc(O)cc2)c(C)n1C do in these assays?
STAT1 inh: 5; STAT1 activator: 96; APP 5'UTR act: -9; STAT3 blocker: 4; STAT3 activator: 97; NF-kB neuron act: 1.6

How did COc1ccc2oc(=Nc3ccccc3)c(-c3nc4ccccc4[nH]3)cc2c1 do in these assays?
STAT1 inh: -68; STAT1 activator: 161*; APP 5'UTR act: 138*; STAT3 blocker: -27; STAT3 activator: 130; NF-kB neuron act: 4.2*; STAT1 activ conf: 164*; NFkB act STAT1ct: 124; STAT3 act STAT1c: 138*

What do the screens show for `Cc1ccc(C(=O)Oc2oc(-c3ccco3)nc2C=Nc2ccc(Cl)cc2)cc1`?
STAT1 inh: -72; STAT1 activator: 166*; APP 5'UTR act: 143*; STAT3 blocker: 32; STAT3 activator: 75; NF-kB neuron act: 7.7*; STAT1 activ conf: 200*; NFkB act STAT1ct: 140*; STAT3 act STAT1c: 106

How did COc1ccc(C2=NN(C(C#N)c3ccc(OC)cc3)C(c3ccccc3)C2)cc1 (stereo not drawn) do in these assays?
STAT1 inh: -80; STAT1 activator: 172*; APP 5'UTR act: 109; STAT3 blocker: 1; STAT3 activator: 100; NF-kB neuron act: 6*; STAT1 activ conf: 128; NFkB act STAT1ct: 129; STAT3 act STAT1c: 100

How did NC(N)=Nc1nc(C2COc3ccccc3O2)cs1 (stereo not drawn) do in these assays?
STAT1 inh: -72; STAT1 activator: 164*; APP 5'UTR act: 166*; STAT3 blocker: 12; STAT3 activator: 92; NF-kB neuron act: 5*; STAT1 activ conf: 202*; NFkB act STAT1ct: 132; STAT3 act STAT1c: 105

What do the screens show for `C=CCN(CCNP(=O)(OCC)OCC)CP(=O)(OCC)OCC`?
STAT1 inh: -2; STAT1 activator: 102; APP 5'UTR act: 6; STAT3 blocker: 4; STAT3 activator: 99; NF-kB neuron act: 1.2

How did Cc1ccc(-n2c(SCn3nnc4ccccc4c3=O)nnc2-c2cccnc2)c(C)c1 do in these assays?
STAT1 inh: 2; STAT1 activator: 97; APP 5'UTR act: -2; STAT3 blocker: 17; STAT3 activator: 91; NF-kB neuron act: 0.52

Results for COc1ccc(-c2cc(=O)c3cc(OC)ccc3[nH]2)cc1 ?
STAT1 inh: -58; STAT1 activator: 153*; APP 5'UTR act: 126; STAT3 blocker: 38; STAT3 activator: 66; NF-kB neuron act: 4.7*; STAT1 activ conf: 165*; NFkB act STAT1ct: 103; STAT3 act STAT1c: 101

How did Cc1cc(C(=O)CN2C(=O)NC3(CCCCC3)C2=O)c(C)n1Cc1ccc2c(c1)OCO2 do in these assays?
STAT1 inh: -22; STAT1 activator: 120; APP 5'UTR act: 16; STAT3 blocker: -5; STAT3 activator: 106; NF-kB neuron act: 1.6

How did CCCn1c(Nc2ccccc2C)nc2ccccc21 do in these assays?
STAT1 inh: 7; STAT1 activator: 94; APP 5'UTR act: 7; STAT3 blocker: 11; STAT3 activator: 93; NF-kB neuron act: 1.4

How did CCc1nnc(NC(=O)c2sc3nc4c(cc3c2N)CCCCC4)s1 do in these assays?
STAT1 inh: -61; STAT1 activator: 155*; APP 5'UTR act: 70; STAT3 blocker: -6; STAT3 activator: 106; NF-kB neuron act: 3.4*; STAT1 activ conf: 187*; NFkB act STAT1ct: 135*; STAT3 act STAT1c: 117*

Results for O=C(Nc1nc2ccc(F)cc2s1)c1cccs1 ?
STAT1 inh: -60; STAT1 activator: 159*; APP 5'UTR act: 112; STAT3 blocker: 19; STAT3 activator: 87; NF-kB neuron act: 7.4*; STAT1 activ conf: 246*; NFkB act STAT1ct: 132; STAT3 act STAT1c: 105

How did CC[C@H](C)C(C(=O)N1CCN(C(=O)OC(C)(C)C)CC1)n1cc(C(Cc2ccc(O)cc2)NC(=O)OC(C)(C)C)nn1 (stereo partly drawn) do in these assays?
STAT1 inh: 5; STAT1 activator: 97; APP 5'UTR act: 15; NF-kB neuron act: 0.47

What do the screens show for `O=C(NC1CC1)C1=C[C@H](C2CCCCC2)C[C@H](OCc2ccc(CO)cc2)O1`?
STAT1 inh: -60; STAT1 activator: 158*; APP 5'UTR act: -1; NF-kB neuron act: 1.1; STAT1 activ conf: 105; NFkB act STAT1ct: 101; STAT3 act STAT1c: 94

How did CC(=O)c1sc(-c2cccc(Cl)c2)nc1C do in these assays?
STAT1 inh: -9; STAT1 activator: 108; APP 5'UTR act: 16; STAT3 blocker: 10; STAT3 activator: 94; NF-kB neuron act: 1.4

What do the screens show for `CCCC(=O)OCC(=O)Nc1ccc(N=Nc2ccccc2)cc1`?
STAT1 inh: -62; STAT1 activator: 155*; APP 5'UTR act: 98; STAT3 blocker: 9; STAT3 activator: 94; NF-kB neuron act: 4.7*; STAT1 activ conf: 189*; NFkB act STAT1ct: 137*; STAT3 act STAT1c: 117*

Results for Cc1ccc(-n2nnc(-c3ccnc4ccccc34)n2)cc1 ?
STAT1 inh: -58; STAT1 activator: 156*; APP 5'UTR act: 111; NF-kB neuron act: 4.2*; STAT1 activ conf: 183*; NFkB act STAT1ct: 136*; STAT3 act STAT1c: 104

Screening data (PubChem BioAssay)
